The test system of assay [1] is SK-N-SH. The experiment in a line: Induction of neurite outgrowth in human SK-N-SH cells at 2 to 5 uM after 48 hrs by crystal violet staining. The format is functional, cell-based.
The subject of assay [2] is SH-SY5Y. Kind of assay: Induction of neurite outgrowth in human SH-SY5Y cells at 2 to 5 uM after 48 hrs by crystal violet staining. The format is functional, cell-based.
Assay [3] concerns N2a. The experiment in a line: Induction of neurite outgrowth in mouse Neuro2a cells at 2 to 5 uM after 48 hrs by crystal violet staining. The format is functional, cell-based.
Assay [4] has as its system U-87MG ATCC. The experiment in a line: Induction of neurite outgrowth in human U87 cells at 2 to 5 uM after 48 hrs by crystal violet staining. The format is functional, cell-based.
Assay [5] relates to P19. The experiment in a line: Induction of neurite outgrowth in mouse P19 cells at 2 to 5 uM after 48 hrs by crystal violet staining. Type of assay: functional, cell-based.
The subject of assay [6] is U-937. Kind of assay: Induction of dendrite out growth in IL-4/GMCSF-stimulated human U937 cells assessed as dendrite length at 100 nM after 48 hrs by light microscopy. Type of assay: functional. In a few lines: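 U937 cells at 1.1 × 10⁶ cells/mL were primed with 10 ng/mL PMA for 48 h in RPMI with 10% heat-inactivated serum. Adherent cells were then given 100 ng/mL IL-4 plus 100 ng/mL GM-CSF or 100 nM compound for 48 h. Dendrite length scored by light microscopy, from none to over 100 μm with a contact network.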

Assay [7] has as its system U-937. The experiment in a line: Cytotoxicity against human U937 cells after 3 days by trypan blue exclusion assay. Type of assay: functional, cell-based. The conditions noted are these: u-937. In a few lines:
(§1)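 U937 and P19 cells treated with compound. Cell death scored by trypan blue exclusion, with cells scraped, suspended in 0.25% w/v trypan blue in PBS and counted in a Malassez cell. IC50 is the concentration giving 50% cytotoxicity.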

Assay [8] has as its system P19. The experiment in a line: Induction of dendrite out growth in IL-4/GMCSF-stimulated mouse P19 cells assessed as dendrite length at 100 nM after 48 hrs by light microscopy. The format is functional.
Assay [9] deals with P19. Kind of assay: Cytotoxicity against mouse P19 cells after 3 days by trypan blue exclusion assay. Type of assay: functional, cell-based. The note with it: p19. In a few lines: as §1
The next assay deals with MCF7. The experiment in a line: Cytotoxicity against human MCF7 cells up to 20 uM after 72 hrs by trypan blue exclusion assay. Type of assay: functional, cell-based. The gist of the method: (§2)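 Tumor lines grown at 37 °C in 5% CO₂, in RPMI 1640 or DMEM with FBS. Cells exposed to compound from 10 nM to 20 μM for 72 h. Cytotoxicity counted by trypan blue exclusion: cells scraped, suspended in 0.25% w/v trypan blue in PBS and counted in a Malassez cell under light microscopy. IC50 is the concentration giving 50% cytotoxicity.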

The test system of the next assay is TS/A. Kind of assay: Cytotoxicity against mouse TSA cells up to 20 uM after 72 hrs by trypan blue exclusion assay. Type of assay: functional, cell-based. In a few lines:
as §2

Another assay concerns SK-MEL-28. Kind of assay: Cytotoxicity against human SK-MEL-28 cells up to 20 uM after 72 hrs by trypan blue exclusion assay. The format is functional, cell-based. In a few lines:
as §2

In the next assay the test system is B16-F10. The experiment in a line: Cytotoxicity against mouse B16F10 cells up to 20 uM after 72 hrs by trypan blue exclusion assay. The format is functional, cell-based. In a few lines:
as §2

Another assay has as its system A549. The experiment in a line: Cytotoxicity against human A549 cells up to 20 uM after 72 hrs by trypan blue exclusion assay. Type of assay: functional, cell-based. In a few lines: as §2
In assay [10] the test system is P19. The experiment in a line: Cytotoxicity against mouse P19 cells up to 20 uM after 72 hrs by trypan blue exclusion assay. The format is functional, cell-based. In a few lines:
as §2

For assay [11], the system named is SK-N-SH. Kind of assay: Cytotoxicity against human SK-N-SH cells up to 20 uM after 72 hrs by trypan blue exclusion assay. The format is functional, cell-based. In a few lines:
as §2

For assay [12], the system named is SH-SY5Y. The experiment in a line: Cytotoxicity against human SH-SY5Y cells up to 20 uM after 72 hrs by trypan blue exclusion assay. Type of assay: functional, cell-based. In a few lines:
as §2

The subject of assay [13] is N2a. Kind of assay: Cytotoxicity against mouse Neuro2a cells up to 20 uM after 72 hrs by trypan blue exclusion assay. The format is functional, cell-based. The gist of the method:
as §2

Assay [14] deals with U-87MG ATCC. The experiment in a line: Cytotoxicity against human U87 cells up to 20 uM after 72 hrs by trypan blue exclusion assay. Type of assay: functional, cell-based. The gist of the method:
as §2

In assay [15] the test system is U-937. The experiment in a line: Cytotoxicity against human U937 cells up to 20 uM after 72 hrs by trypan blue exclusion assay. The format is functional, cell-based. The gist of the method: as §2
For another assay, the system named is NB-4. The experiment in a line: Cytotoxicity against human NB4 cells up to 20 uM after 72 hrs by trypan blue exclusion assay. Type of assay: functional, cell-based. The gist of the method: as §2
A further assay relates to KG-1. Kind of assay: Cytotoxicity against human KG1 cells up to 20 uM after 72 hrs by trypan blue exclusion assay. The format is functional, cell-based. In a few lines: as §2
A further assay deals with HCT-8. Kind of assay: Cytotoxicity against human HCT8 cells up to 20 uM after 72 hrs by trypan blue exclusion assay. Type of assay: functional, cell-based. In a few lines:
as §2

The test system of another assay is SW-620. The experiment in a line: Cytotoxicity against human SW620 cells up to 20 uM after 72 hrs by trypan blue exclusion assay. The format is functional, cell-based. The gist of the method:
as §2

Assay [16] has as its system P19. Kind of assay: Induction of neuritogenesis in mouse P19 cells assessed as dendrite expansion at 10 nM after 48 hrs by light microscopy. Type of assay: functional, cell-based. The gist of the method:
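P19 embryonal carcinoma cells exposed to 10 nM or solvent vehicle for 48 h; dendrite expansion and cell-contact network assessed by light microscopy.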

The test system of assay [17] is P19. Kind of assay: Induction of mouse P19 cell differentiation into neuron assessed as stimulation of MAP2A expression at 10 nM after 48 hrs by immunocytochemistry. Type of assay: functional, cell-based. The gist of the method: (§3)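 P19 cells seeded at 10 000/well and treated with vehicle or 10 nM compound. Cells fixed in 4% paraformaldehyde, permeabilized with 1% BSA/0.05% saponin and blocked in 3% BSA. Stained with anti-MAP2A (1/100) or anti-β3-tubulin (1/200) for 1 h at room temperature, then TRITC secondary, and viewed by fluorescence microscopy.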

In assay [18] the test system is P19. The experiment in a line: Induction of mouse P19 cell differentiation into neuron assessed as stimulation of beta-3 tubulin expression at 10 nM after 48 hrs by immunocytochemistry. Type of assay: functional, cell-based. The gist of the method: as §3
In assay [19] the test system is P19. Kind of assay: Induction of mouse P19 cell differentiation into neuron assessed as stimulation of NMDAR1 expression at 10 nM after 48 hrs by Western blotting. Type of assay: functional, cell-based. In a few lines:
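P19 cells treated with 10 nM compound for 48 h and lysed in Tris pH 7.4 RIPA-type buffer. Proteins run on 7.5% SDS-PAGE and blotted to PVDF. Probed overnight at 4 °C with anti-NMDAR1 (1:1000), with GAPDH as loading control, and detected by enhanced chemiluminescence.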
In general terms: Immunoblotting shows a protein as a band on a membrane.

The subject of assay [20] is SK-N-SH. Kind of assay: Induction of neurite outgrowth in human SK-N-SH cells at 100 nM after 48 hrs by crystal violet staining. Type of assay: functional, cell-based.
Assay [21] concerns SH-SY5Y. The experiment in a line: Induction of neurite outgrowth in human SH-SY5Y cells at 100 nM after 48 hrs by crystal violet staining. The format is functional, cell-based. In a few lines: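 Cells exposed to 100 nM compound for 48 h on poly-D-lysine-coated inserts with a 3 μm pore membrane. Neurites crossing the membrane were methanol-fixed and stained, cell bodies were removed, and the dye was extracted and read at 562 nm.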

For assay [22], the system named is N2a. Kind of assay: Induction of neurite outgrowth in mouse Neuro2a cells at 100 nM after 48 hrs by crystal violet staining. The format is functional, cell-based.
The test system of assay [23] is U-87MG ATCC. The experiment in a line: Induction of neurite outgrowth in human U87 cells at 100 nM after 48 hrs by crystal violet staining. Type of assay: functional, cell-based.
Assay [24] has as its system P19. The experiment in a line: Induction of neurite outgrowth in mouse P19 cells at 100 nM after 48 hrs by crystal violet staining. Type of assay: functional, cell-based.
The species named for a further assay is Mus musculus. Kind of assay: Neuroprotective activity in mouse motoneuron assessed as cell proliferation at 10 nM treated for 3 days measured on day 2 to 6 post-treatment by cell counting method. Type of assay: functional. The conditions noted are these: in the assay text read “cell survival” for “cell proliferation”. In a few lines: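 Purified mouse motoneurons; solvent vehicle, 100 ng/mL BDNF or 10 nM test agent added immediately after seeding; cells counted at days 2, 3, 4 and 6; surviving motoneurons expressed as percentage.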

Assay [25] concerns U-937. Kind of assay: Cytotoxicity against human U937 cells up to 20 uM after 3 days by trypan blue exclusion assay. The format is functional, cell-based. The gist of the method:
as §1

Assay [26] concerns P19. Kind of assay: Cytotoxicity against mouse P19 cells up to 20 uM after 3 days by trypan blue exclusion assay. Type of assay: functional, cell-based. In a few lines: as §1

Activity calls are given as the source filed them. The rule behind the calls is not given here.

On to `CC1=C(/C=C/C(C)=C/C=C/C(C)=C/C(=O)O)C(C)(C)CCC1` [TRETINOIN], for which the result with SK-N-SH [1], with SH-SY5Y [2], with N2a [3], in the assay on U-87MG ATCC [4] and in the assay on P19 [5] was Active. For the same compound, the result with U-937 [6] and with P19 [8] was inactive. Also, the IC50 entry in the assay on U-937 [7] and with P19 [9] was “Not Active” in each case.
Consider `CC(C)CCC[C@@H](C)[C@H]1CC[C@H]2C3=C[C@@H](NCCCNCCCCN)[C@@]4(O)C[C@@H](O)CC[C@]4(C)[C@H]3CC[C@]12C` [DENDROGENIN B], for which the outcome with MCF7, with TS/A, in the assay on SK-MEL-28, in the assay with B16-F10, in the assay with A549 and in the assay on P19 [10] was inactive. The outcome with SK-N-SH [11], in the assay with SH-SY5Y [12], in the assay with N2a [13], with U-87MG ATCC [14], in the assay on U-937 [15] and in the assay on NB-4 was inactive. In addition, the result in the assay with KG-1, in the assay on HCT-8, with SW-620, in the assay on U-937 [25] and with P19 [26] was inactive. Moreover, the outcome with P19 [16], in the assay with P19 [17], in the assay on P19 [18], in the assay on P19 [19], with SK-N-SH [20] and with SH-SY5Y [21] was Active. The result in the assay on N2a [22], in the assay on U-87MG ATCC [23], in the assay with P19 [24] and in the assay listed under Mus musculus was Active. Also, the Activity in the assay on U-937 [6] was under 5 um; with P19 [8], over 100 um. Also, the IC50 entry in the assay with U-937 [7] and in the assay on P19 [9] was “Not Active” in each case.

(Values after ChEMBL document CHEMBL1156107, “Synthesis of new alkylaminooxysterols with potent cell differentiating activities: identification of leads for the treatment of cancer and neurodegenerative diseases” (J Med Chem, 2009).)
